Experiments:
[1] = tested on: Plasmodium berghei; assay: Antiplasmodial activity against GFP-fused Plasmodium berghei sporozoites infected in human HepG2A16 cells treated simultaneously with infection by fluorescence microscopic analysis; type: functional, organism-based
How it was run: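 HepG2-A16 cells (3 × 10^4/well, collagen-coated) infected with PbGFP sporozoites (5 × 10^3 to 1 × 10^4/well) and treated at the same time. Top concentration 10 µg/mL in DMEM, seven serial dilutions. Medium and compound renewed at 3 h and every 24 h. After 40 h at 37 °C: methanol fixation, anti-Plasmodium Hsp70 immunolabeling, Alexa 594 secondary, DAPI; high-content imaging.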

[2] = Genotoxicity in Salmonella typhimurium TA1535 harboring pSK1002 assessed as umu gene induction at 0.25 mg/ml in presence of Sprague-Dawley rat liver S9 fraction after by SOS/umu assay relative to control; type: toxicity, organism-based; conditions: salmonella enterica subsp. enterica serovar typhimurium, read-out: FC
[3] = Genotoxicity in Salmonella typhimurium TA1535 harboring pSK1002 assessed as umu gene induction at 0.25 mg/ml in absence of Sprague-Dawley rat liver S9 fraction after by SOS/umu assay relative to control; type: toxicity, organism-based; conditions: salmonella enterica subsp. enterica serovar typhimurium, read-out: FC
[4] = Genotoxicity in Salmonella typhimurium TA1535 harboring pSK1002 assessed as survival at 0.008 mg/ml in absence of Sprague-Dawley rat liver S9 fraction after by SOS/umu assay relative to control; type: toxicity, organism-based; conditions: salmonella enterica subsp. enterica serovar typhimurium, read-out: Survival
[5] = Genotoxicity in Salmonella typhimurium TA1535 harboring pSK1002 assessed as survival at 0.063 mg/ml in presence of Sprague-Dawley rat liver S9 fraction after by SOS/umu assay relative to control; type: toxicity, organism-based; conditions: salmonella enterica subsp. enterica serovar typhimurium, read-out: Survival
[6] = Genotoxicity in Salmonella typhimurium TA1535 harboring pSK1002 assessed as survival at 0.125 mg/ml in absence of Sprague-Dawley rat liver S9 fraction after by SOS/umu assay relative to control; type: toxicity, organism-based; conditions: salmonella enterica subsp. enterica serovar typhimurium, read-out: Survival
[7] = Genotoxicity in Salmonella typhimurium TA1535 harboring pSK1002 assessed as survival at 0.5 mg/ml in presence of Sprague-Dawley rat liver S9 fraction after by SOS/umu assay relative to control; type: toxicity, organism-based; conditions: salmonella enterica subsp. enterica serovar typhimurium, read-out: Survival
[8] = Genotoxicity in Salmonella typhimurium TA1535 harboring pSK1002 assessed as survival at 0.031 mg/ml in absence of Sprague-Dawley rat liver S9 fraction after by SOS/umu assay relative to control; type: toxicity, organism-based; conditions: salmonella enterica subsp. enterica serovar typhimurium, read-out: Survival
[9] = Genotoxicity in Salmonella typhimurium TA1535 harboring pSK1002 assessed as umu gene induction at 1 mg/ml in presence of Sprague-Dawley rat liver S9 fraction after by SOS/umu assay relative to control; type: toxicity, organism-based; conditions: salmonella enterica subsp. enterica serovar typhimurium, read-out: FC
[10] = Genotoxicity in Salmonella typhimurium TA1535 harboring pSK1002 assessed as umu gene induction at 0.5 mg/ml in absence of Sprague-Dawley rat liver S9 fraction after by SOS/umu assay relative to control; type: toxicity, organism-based; conditions: salmonella enterica subsp. enterica serovar typhimurium, read-out: FC
[11] = Genotoxicity in Salmonella typhimurium TA1535 harboring pSK1002 assessed as survival at 0.25 mg/ml in absence of Sprague-Dawley rat liver S9 fraction after by SOS/umu assay relative to control; type: toxicity, organism-based; conditions: salmonella enterica subsp. enterica serovar typhimurium, read-out: Survival
[12] = tested on: Plasmodium falciparum; assay: Antiplasmodial activity against multidrug-resistant Plasmodium falciparum C235 after 72 hrs by MSF assay; type: functional, organism-based; conditions: C235, 72 h
How it was run: (§1)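 D6 and C235 strains from the Walter Reed Army Institute of Research were tested by the Malaria SYBR Green-I fluorescence assay.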

[13] = Genotoxicity in Salmonella typhimurium TA1535 harboring pSK1002 assessed as umu gene induction at 0.5 mg/ml in presence of Sprague-Dawley rat liver S9 fraction after by SOS/umu assay relative to control; type: toxicity, organism-based; conditions: salmonella enterica subsp. enterica serovar typhimurium, read-out: FC
[14] = tested on: Plasmodium berghei; assay: Antiplasmodial activity against Plasmodium berghei ANKA infected in mouse assessed as mouse survival time at 50 mg/kg/day, po for 4 consecutive days starting from 2 hrs post infection by MSF assay; type: functional
How it was run: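 Swiss male mice (20 ± 2 g) infected i.p. with 10^7 P. berghei ANKA parasitized cells in 0.1 mL 0.9% saline (day 0). Oral dosing began 2 h post-infection and continued daily on days 0–3, five mice per batch. Test drugs were given at 50 mg/kg/day in water:DMSO and chloroquine diphosphate at 3 mg/kg/day; a vehicle control was included. Survival was checked daily, and parasitemia was read on day 4 by modified MSF assay.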

[15] = Genotoxicity in Salmonella typhimurium TA1535 harboring pSK1002 assessed as survival at 0.5 mg/ml in absence of Sprague-Dawley rat liver S9 fraction after by SOS/umu assay relative to control; type: toxicity, organism-based; conditions: salmonella enterica subsp. enterica serovar typhimurium, read-out: Survival
[16] = Genotoxicity in Salmonella typhimurium TA1535 harboring pSK1002 assessed as survival at 1 mg/ml in presence of Sprague-Dawley rat liver S9 fraction after by SOS/umu assay relative to control; type: toxicity, organism-based; conditions: salmonella enterica subsp. enterica serovar typhimurium, read-out: Survival
[17] = Genotoxicity in Salmonella typhimurium TA1535 harboring pSK1002 assessed as survival at 0.001 mg/ml in absence of Sprague-Dawley rat liver S9 fraction after by SOS/umu assay relative to control; type: toxicity, organism-based; conditions: salmonella enterica subsp. enterica serovar typhimurium, read-out: Survival
[18] = Genotoxicity in Salmonella typhimurium TA1535 harboring pSK1002 assessed as survival at 0.031 mg/ml in presence of Sprague-Dawley rat liver S9 fraction after by SOS/umu assay relative to control; type: toxicity, organism-based; conditions: salmonella enterica subsp. enterica serovar typhimurium, read-out: Survival
[19] = Genotoxicity in Salmonella typhimurium TA1535 harboring pSK1002 assessed as survival at 0.25 mg/ml in presence of Sprague-Dawley rat liver S9 fraction after by SOS/umu assay relative to control; type: toxicity, organism-based; conditions: salmonella enterica subsp. enterica serovar typhimurium, read-out: Survival
[20] = Genotoxicity in Salmonella typhimurium TA1535 harboring pSK1002 assessed as survival at 0.004 mg/ml in absence of Sprague-Dawley rat liver S9 fraction after by SOS/umu assay relative to control; type: toxicity, organism-based; conditions: salmonella enterica subsp. enterica serovar typhimurium, read-out: Survival
[21] = tested on: Plasmodium falciparum; assay: Antiplasmodial activity against Plasmodium falciparum D6 after 72 hrs by MSF assay; type: functional, organism-based; conditions: D6, 72 h; how it was run: as §1
[22] = Solubility of the compound in DSPC:cholesterol:DSPE-PEG2000-Mal:DOPE-Rho lipid mixture at 250 uM; type: physicochemical
How it was run: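 Compound added at 250 µM drug to the initial liposome lipid mixture (10 mM total lipid); precipitation and UV-visible absorbance above 300 nm assessed after encapsulation, removal of unencapsulated material and extraction with 1% w/v SDS in RPMI-A.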

[23] = tested on: Plasmodium berghei; assay: Antiplasmodial activity against Plasmodium berghei ANKA infected in mouse assessed as inhibition of parasitemia at 50 mg/kg/day, po for 4 consecutive days starting from 2 hrs post infection by MSF assay relative to control; type: functional
How it was run: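 Swiss male mice (20 ± 2 g) infected ip with 10^7 P. berghei ANKA parasitized cells (day 0). Five per group dosed orally 2 h after infection and daily on days 0–3. Test compounds at 50 mg/kg/day in water:DMSO; chloroquine diphosphate at 3 mg/kg/day; vehicle controls. Parasitemia measured on day 4 by MSF assay; survival checked daily.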

Row | SMILES | fold induction at 0.25 mg/ml [2] | fold induction at 0.25 mg/ml [3] | viability at 0.008 mg/ml [4] [%] | viability at 0.063 mg/ml [5] [%] | viability at 0.125 mg/ml [6] [%] | viability at 0.5 mg/ml [7] [%] | viability at 0.031 mg/ml [8] [%] | fold induction at 1 mg/ml [9] | fold induction at 0.5 mg/ml [10] | viability at 0.25 mg/ml [11] [%] | fold induction at 0.5 mg/ml [13] | MSD [14] [days] | viability at 0.5 mg/ml [15] [%] | viability at 1 mg/ml [16] [%] | viability at 0.001 mg/ml [17] [%] | viability at 0.031 mg/ml [18] [%] | viability at 0.25 mg/ml [19] [%] | viability at 0.004 mg/ml [20] [%] | solubility [22] | other results
1 | OC(CCN1CCN(c2ccccc2C(F)(F)F)CC1)c1ccc(F)c2ccccc12 (stereo in doubt; 55) | 0.7 | 0.1 | 68.7 | 90.8 | 167 | 168 | 127 | 0.4 | 0.7 | 207 | 0.4 | 8 | 175 | 164 | 43.3 | 101 | 95.4 | 52.1 | Insoluble | IC50 [1]: Not Active; IC50 [12]: 140 nM; IC50 [21]: 100 nM
2 | OC(CCN1CCN(c2ccccc2C(F)(F)F)CC1)c1ccc(F)cc1 (centres undefined) | 1.3 | 0.5 | 98.3 | 89 | 25.4 | 37.2 | 95.5 | 0.3 | 0.2 | 70.1 | 1.2 | – | 129 | 97 | 111 | 86.7 | 24.6 | 107 | Insoluble | –
3 | COc1ccccc1C1=CCN(CCC(O)c2ccc(F)cc2)CC1 (centres undefined) | 1.1 | 1.3 | 111 | 91 | 107 | 82.1 | 114 | 1 | 2.3 | 92.3 | 1.3 | 6 | 19.4 | 32.2 | 114 | 81.8 | 73 | 104 | Insoluble | inhibition in vivo at 50 mg/kg/day [23]: ≤ 50%; IC50 [12]: 3690 nM; IC50 [21]: 3730 nM
4 | N#Cc1ccc(C(O)CCN2CC=C(c3ccc(F)cc3)CC2)cc1 (centres undefined) | 1.1 | 1.2 | 89.4 | 101 | 87.9 | 99.1 | 77.3 | – | 1.2 | 75.8 | 0.9 | – | 66.5 | – | 109 | 130 | 95.1 | 94.7 | – | –
5 | Nc1ccc(N2CCC(NCCC(O)c3ccc(F)c4ccccc34)CC2)c(C(F)(F)F)c1 (centres undefined) | 0.1 | 0.2 | 27.7 | 55.7 | 32.4 | 118 | 31.5 | – | 0.1 | 48 | 0.1 | 3 | 68.2 | – | 101 | 39.1 | 118 | 38.7 | – | –
6 | OC(CCN1CCN(c2ccc(F)cc2)CC1)c1ccc(F)c2ccccc12 (centres undefined) | 0.9 | 1.1 | 122 | 112 | 56.2 | 112 | 87 | – | 0.6 | 51.2 | 1.2 | – | 196 | – | 111 | 140 | 66.2 | 87.9 | – | –
7 | OC(CCN1CC=C(c2ccc(F)cc2)CC1)c1ccc2c(c1)OCO2 (centres undefined) | 1 | 0.7 | 128 | 105 | 116 | 87.1 | 113 | – | 0.9 | 128 | 0.9 | – | 81.4 | – | 131 | 137 | 96 | 114 | – | IC50 [1]: Not Active

Reference: ChEMBL document CHEMBL4152256, “Structure-activity relationship of new antimalarial 1-aryl-3-susbtituted propanol derivatives: Synthesis, preliminary toxicity profiling, parasite life cycle stage studies, target exploration, and targeted delivery” (Eur J Med Chem, 2018)
